Results reported in ChEMBL document CHEMBL1123889, “Improved synthesis and antitumor activity of 1-deazaadenosine” (J Med Chem, 1987).

Tests used:
HeLa [1] = experiment: The compound was tested in vitro for antitumor activity(50% inhibition of tumor cell growth) against HeLa human cell lines after 144 hr; type: functional; conditions: read-out: ID50 (the source's name)
Summary of the method: (§1)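 5 × 10^5 exponentially growing cells exposed to varying drug concentrations for 144 h, then counted with a Coulter counter. ID50 is the drug concentration in culture medium giving 50% inhibition of cell growth versus untreated controls.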

KB [2] = experiment: The compound was tested in vitro for antitumor activity(50% inhibition of tumor cell growth) against KB human cell lines after 144 hr; type: functional; conditions: read-out: ID50 (the source's name); summary of the method: as §1
KB [3] = experiment: The compound was tested in vitro for antitumor activity(50% inhibition of tumor cell growth) against KB human cell lines after 72 hr; type: functional; conditions: read-out: ID50 (the source's name)
Summary of the method: (§2)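 5 × 10^5 exponentially growing human tumour cells were exposed to a range of drug concentrations for the stated time (72 or 144 h), then counted on a Coulter counter. ID50 is the concentration in the culture medium giving 50% inhibition of cell growth relative to untreated controls.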

L1210 [4] = experiment: Antitumor activity against leukemia L1210 cells at 12.5 mg/kg/day expressed as mean survival of treated mice (T) to untreated (C) was reported; type: functional, Mus musculus
L1210 [5] = experiment: Antitumor activity against leukemia L1210 cells at 25.0 mg/kg/day expressed as mean survival of treated mice (T) to untreated (C) was reported; type: functional, Mus musculus
L1210 [6] = experiment: Antitumor activity against leukemia L1210 cells at 6.3 mg/kg/day expressed as mean survival of treated mice (T) to untreated (C) was reported; type: functional, Mus musculus
L1210 [7] = experiment: Antitumor activity against leukemia L1210 cells at 12.5 mg/kg/day expressed as Number of mice died for toxicity to number of treated mice; 0/10 mice; type: functional, Mus musculus
L1210 [8] = experiment: Antitumor activity against leukemia L1210 cells at 6.3 mg/kg/day expressed as Number of mice died for toxicity to number of treated mice; 0/10 mice; type: functional, Mus musculus
L1210 [9] = experiment: (§3) The compound was tested in vitro for antitumor activity(50% inhibition of tumor cell growth) against the L1210 murine cell lines after 72 hours; type: functional; conditions: Mus musculus, L1210, 72 h; read-out: ID50 (the source's name)
Summary of the method: (§4)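 Murine leukemia cells (P388, the doxorubicin-resistant subline P388/DX, or L1210) were grown as suspension cultures in 1640 medium with 10% fetal calf serum, 20 µM 2-mercaptoethanol, […] and antibiotics, at 37 °C in humidified 5% CO2. 5 × 10^5 exponentially growing cells were exposed to a range of drug concentrations for 72 h, then Coulter-counted. ID50 is the concentration giving 50% growth inhibition versus untreated controls.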

Mus musculus [10] = experiment: Antitumor activity against leukemia P388/DX cells at 12.5 mg/kg/day expressed as toxic deaths in mice was reported; 0/10 mice; type: functional
Summary of the method: (§5)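 BDF1 mice given 10^6 doxorubicin-resistant P388 cells ip; the line was kept by weekly ip passage with doxorubicin. Compound was dissolved in distilled water just before use and given ip daily for 7 days from 24 h post-inoculation; 10 mice per dose. %T/C = median survival of treated/control ×100, with 125 significant. Toxicity was judged by autopsy (spleen and liver shrinkage).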

Mus musculus [11] = experiment: Antitumor activity against leukemia P388/DX cells at 3.1 mg/kg/day expressed as toxic deaths in mice was reported; 0/10 mice; type: functional; summary of the method: as §5
Mus musculus [12] = experiment: Antitumor activity against leukemia P388/DX cells at 6.3 mg/kg/day expressed as toxic deaths in mice was reported; 0/10 mice; type: functional; summary of the method: as §5
Mus musculus [13] = species: Mus musculus; experiment: (§6) The compound was tested in vitro for antitumor activity(50% inhibition of tumor cell growth) against the P388/doxorubicin resistant murine cell lines after 72 hours; type: functional; conditions: P388, 72 h, read-out: ID50 (the source's name); summary of the method: as §4
Mus musculus [14] = experiment: Antitumor activity against leukemia P388/DX cells at 3.1 mg/kg/day expressed as mean survival of treated mice (T) to untreated (C) was reported; type: functional; summary of the method: as §5
Mus musculus [15] = experiment: Antitumor activity against leukemia P388/DX cells at 6.3 mg/kg/day expressed as mean survival of treated mice (T) to untreated (C) was reported; type: functional; summary of the method: as §5
Mus musculus [16] = experiment: Antitumor activity against leukemia P388/DX cells at 12.5 mg/kg/day expressed as mean survival of treated mice (T) to untreated (C) was reported; type: functional; summary of the method: as §5
P388 [17] = experiment: (§7) The compound was tested in vitro for antitumor activity(50% inhibition of tumor cell growth) against the P388 murine cell lines after 72 hours; type: functional; conditions: Mus musculus, P388, 72 h; read-out: ID50 (the source's name); summary of the method: as §4
HeLa [18] = experiment: The compound was tested in vitro for antitumor activity(50% inhibition of tumor cell growth) against HeLa human cell lines after 72 hr; type: functional; conditions: read-out: ID50 (the source's name); summary of the method: as §2
L1210 [19] = experiment: Antitumor activity against leukemia L1210 cells at 25.0 mg/kg/day expressed as Number of mice died for toxicity to number of treated mice; 6/10 mice; type: organism-based; conditions: mouse, in vivo
L1210 [20] = experiment: Antitumor activity against leukemia L1210 cells at 150.0 mg/kg/day expressed as Number of mice died for toxicity to number of treated mice; 0/10 mice; type: functional, Mus musculus
L1210 [21] = experiment: Antitumor activity against leukemia L1210 cells at 75.0 mg/kg/day expressed as Number of mice died for toxicity to number of treated mice; 0/10 mice; type: functional, Mus musculus
L1210 [22] = experiment: Antitumor activity against leukemia L1210 cells at 150.0 mg/kg/day expressed as mean survival of treated mice (T) to untreated (C) was reported; type: functional, Mus musculus
L1210 [23] = experiment: Antitumor activity against leukemia L1210 cells at 75.0 mg/kg/day expressed as mean survival of treated mice (T) compared to untreated (C) was reported; type: functional, Mus musculus
Mus musculus [24] = experiment: Antitumor activity against leukemia P388/DX cells at 100.0 mg/kg/day expressed as toxic deaths in mice was reported; 0/10 mice; type: functional
Summary of the method: (§8)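 BDF1 mice given 10^6 doxorubicin-resistant P388 cells ip. Compound was dissolved in distilled water just before use and given ip daily for 9 days from 24 h post-inoculation. %T/C = median survival of treated/control ×100, with 125 significant. Toxic deaths were judged by gross autopsy, mainly from reduced spleen and liver size.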

Mus musculus [25] = experiment: Antitumor activity against leukemia P388/DX cells at 150.0 mg/kg/day expressed as mean survival of treated mice (T) to untreated (C) was reported; type: functional; summary of the method: as §8
Mus musculus [26] = experiment: Antitumor activity against leukemia P388/DX cells at 300.0 mg/kg/day expressed as mean survival of treated mice (T) to untreated (C) was reported; type: functional; summary of the method: as §8
Mus musculus [27] = experiment: Antitumor activity against leukemia P388/DX cells at 100.0 mg/kg/day expressed as mean survival of treated mice (T) to untreated (C) was reported; type: functional; summary of the method: as §8
Mus musculus [28] = experiment: Antitumor activity against leukemia P388/DX cells at 150.0 mg/kg/day expressed as toxic deaths in mice was reported; 2/20 mice; conditions: in vivo
Mus musculus [29] = experiment: Antitumor activity against leukemia P388/DX cells at 300.0 mg/kg/day expressed as toxic deaths in mice was reported; 8/20 mice; conditions: in vivo
L1210 [30] = experiment: as §3; type: functional; conditions: Mus musculus, L1210, 72 h; read-out: ID50 (the source's name); remark: listed apart in the source
Summary of the method: (§9)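 Suspension cultures were grown in 1640 medium with 10% fetal calf serum, 20 µM 2-mercaptoethanol, […] and antibiotics at 37 °C in 5% CO2. 5×10^5 exponentially growing cells were exposed to varying drug concentrations for 72 h, then counted with a Coulter counter. ID50 is the concentration giving 50% growth inhibition versus untreated controls.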

Mus musculus [31] = species: Mus musculus; experiment: as §6; type: functional; conditions: P388, 72 h, read-out: ID50 (the source's name); summary of the method: as §9; remark: listed apart in the source
P388 [32] = experiment: as §7; type: functional; conditions: Mus musculus, P388, 72 h; read-out: ID50 (the source's name); summary of the method: as §9; remark: listed apart in the source

| SMILES | IC50 (HeLa [1]) | IC50 (KB [2]) | IC50 (KB [3]) | IC50 (L1210 [9]) | IC50 (Mus musculus [13]) | IC50 (P388 [17]) | IC50 (HeLa [18]) | also measured |
| --- | --- | --- | --- | --- | --- | --- | --- | --- |
| Nc1ccnc2c1ncn2[C@@H]1O[C@H](CO)[C@@H](O)[C@H]1O | 1.2 µM | 0.6 µM | 0.3 µM | 1.8 µM | 0.4 µM | 1.1 µM | 1.2 µM | T/C (L1210 [4]): 113%; T/C (L1210 [5]): 88%; T/C (L1210 [6]): 100%; Activity (L1210 [7]): 0; Activity (L1210 [8]): 0; Activity (Mus musculus [10]): 0; Activity (Mus musculus [11]): 0; Activity (Mus musculus [12]): 0; T/C (Mus musculus [14]): 106%; T/C (Mus musculus [15]): 106%; T/C (Mus musculus [16]): 111%; Activity (L1210 [19]): 6 |
| O=[N+]([O-])c1ccnc2c1ncn2C1O[C@H](CO)[C@@H](O)[C@H]1O (some centres not stated) | 27 µM | 13.1 µM | 33.8 µM | 11.8 µM | 8.1 µM | 12.5 µM | 64.1 µM | Activity (L1210 [20]): 0; Activity (L1210 [21]): 0; T/C (L1210 [22]): 106%; T/C (L1210 [23]): 106%; Activity (Mus musculus [24]): 0; T/C (Mus musculus [25]): 97%; T/C (Mus musculus [26]): 22%; T/C (Mus musculus [27]): 95%; Activity (Mus musculus [28]): 2; Activity (Mus musculus [29]): 8 |
| Nc1ncnc2c1ncn2[C@@H]1O[C@H](CO)[C@@H](O)[C@H]1O [ADENOSINE] | 27.7 µM | 25.4 µM | 89.8 µM | 23.6 µM | 10.8 µM | 12.7 µM | 46 µM | – |
| Nc1ccn([C@@H]2O[C@H](CO)[C@@H](O)[C@@H]2O)c(=O)n1 [CYTARABINE] | 0.1 µM | 1.1 µM | 1 µM | 0.02 µM | 0.01 µM | 0.02 µM | 0.6 µM | – |
| O=c1[nH]cc(F)c(=O)[nH]1 [FLUOROURACIL] | 0.8 µM | 2 µM | 13.8 µM | – | – | – | 6.1 µM | IC50 (L1210 [30]): 0.4 µM; IC50 (Mus musculus [31]): 0.1 µM; IC50 (P388 [32]): 0.3 µM |
